Scp-1 inhibitor: blocks human Scp-1 phosphatase activity; Q9GZU7; Recombinant Scp1, phosphopeptide, malachite green phosphate absorbance; inhibition, % at 20 µM; 340,000 compounds, 0.88% hits; AID 493091;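 active = inhibition above about 50% at 20 µM, limit read from the data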;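 note: plate controls were DMSO wells with enzyme for no effect and wells lacking enzyme for full effect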
Target sequence (Q9GZU7 76-261 limits assumed): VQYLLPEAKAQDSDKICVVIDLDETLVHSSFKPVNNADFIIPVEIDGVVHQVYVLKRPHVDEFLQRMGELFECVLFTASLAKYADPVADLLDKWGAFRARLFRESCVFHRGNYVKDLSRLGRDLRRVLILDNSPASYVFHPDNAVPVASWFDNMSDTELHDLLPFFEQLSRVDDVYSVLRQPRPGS
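System: SCP-1 catalytic domain; Reagent: Phospho 17-mer peptide substrate; Doses: one concentration, 20 µM, with 1.0% DMSO; Incubation: 45 min room-temperature reaction, 5 min colour, 30 min stabiliser; Signal: Phosphate-binding colour reagent, absorbance read at 630 nm.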
DNMT1 block: DNMT1 (human) enzyme inhibition; AID 588458; DNMT1 molecular beacon, Hinp1I cleavage, fluorescence; 360,000 compounds, 0.83% hits; inhibition (reported as % activation of signal), % at 10 µM; in the data active = inhibition above about 50%
STEP block: STEP (human) phosphatase inhibition. P54829. recombinant STEP, OMFP fluorogenic substrate, fluorescence. inhibition, % at 20 µM. 360,000 compounds, 0.25% hits;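 active = inhibition at 20 µM, scaled per plate between control wells, above about 37%, limit read from the data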;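 note: 0% = DMSO with enzyme and substrate and 100% = substrate only without enzyme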
Target sequence (P54829 whole entry, looked up): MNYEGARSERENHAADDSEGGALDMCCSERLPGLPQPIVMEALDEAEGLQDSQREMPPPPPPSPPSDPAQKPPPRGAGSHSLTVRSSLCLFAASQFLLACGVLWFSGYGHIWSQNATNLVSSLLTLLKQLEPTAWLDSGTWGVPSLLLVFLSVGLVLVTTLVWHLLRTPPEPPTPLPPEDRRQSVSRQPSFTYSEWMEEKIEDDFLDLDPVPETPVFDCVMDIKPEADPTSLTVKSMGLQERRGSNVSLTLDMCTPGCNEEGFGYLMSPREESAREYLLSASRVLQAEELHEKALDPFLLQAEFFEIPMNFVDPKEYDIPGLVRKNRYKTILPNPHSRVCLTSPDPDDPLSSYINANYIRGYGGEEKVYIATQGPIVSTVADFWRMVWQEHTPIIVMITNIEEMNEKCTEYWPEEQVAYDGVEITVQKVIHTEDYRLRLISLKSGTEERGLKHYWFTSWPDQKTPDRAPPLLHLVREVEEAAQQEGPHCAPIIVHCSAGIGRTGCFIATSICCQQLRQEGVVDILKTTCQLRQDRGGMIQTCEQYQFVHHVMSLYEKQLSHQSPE
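Also added – OMFP at 25 µM · Test system – STEP tyrosine phosphatase · Technique – FITC-channel fluorescence of OMFP product · Schedule – 20 min at room temperature, dark · Evaluation – control-normalized % inhibition with plate pattern correction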
LMPTP inh: LMPTP (human) inhibition | P24666 | recombinant LMPTP-A, OMFP fluorogenic substrate, fluorescence intensity | inhibition, % at 20 µM | 360,000 compounds, 0.22% hits | AID 651560;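 active = compounds that cut the enzyme signal by at least half of the control window in the single-dose screen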;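 note: plate controls were DMSO wells with enzyme plus substrate for no effect and substrate without enzyme for full effect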
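Material: LMPTP-A; amount: 0.625 nM enzyme; doses: single 20 µM dose; times: reaction 50 min, room temperature, dark; technique: fluorescence intensity of OMFP turnover product; benchmarks: no-enzyme and uninhibited controls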
SUMO1 PPI mod: alters human SUMO1 binding to SIM partners | P63165 | SUMO1 binding to a labelled peptide, TR-FRET, 1 h | inhibition, % at 20 µM | 360,000 compounds, 0.33% hits; in the data active = inhibition above about 37%
HKDC1 inh: inhibitors of human hexokinase HKDC1; Q2TB90; recombinant HKDC1, G6PDH/diaphorase resazurin coupled fluorescence; inhibition, % at 20 µM; 340,000 compounds, 0.16% hits; AID 493160;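 active = inhibition above about 35% when tested at 20 µM, limit read from the data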;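 note: plate controls were DMSO wells with enzyme for no effect and DMSO wells lacking enzyme for full effect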
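Assay system – recombinant HKDC1 (HK5) hexokinase enzyme, produced in-house · Input – HKDC1 at 5 µg/mL · Reagent – glucose plus 1 mM ATP as hexokinase substrates · Timing – 90 min reaction incubation at room temperature, dark · Measured by – G6PDH/diaphorase-coupled fluorescence, 1 mM NADP, 100 µM resazurin, 525/613 nm · Benchmarks – DMSO-enzyme wells negative, buffer-substituted wells positive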
Scp1 confirm: Scp-1 (human) inhibition, single-dose confirmed; shares compounds with Scp-1 inhibitor; recombinant SCP-1 catalytic domain, phosphate release, malachite green absorbance; inhibition, % at 20 µM; 2,500 compounds, 61% hits;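 active = inhibition of at least 30% at 20 µM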;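 note: plate controls were DMSO with enzyme for no effect and buffer wells lacking enzyme for full effect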
MG interference: colorimetric interference in Scp-1 counter-screen; shares compounds with Scp-1 inhibitor; Colorimetric interference counterscreen, malachite green absorbance 630 nm; apparent inhibition (interference), % at 20 µM; 2,500 tested, under 10 active; AID 540313;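 active = inhibition of at least 30% at 20 µM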;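 note: compounds added after enzyme reaction finished so only phosphate colour detection is probed; plate controls were DMSO wells with completed Scp-1 reaction for no effect and substrate wells lacking enzyme for full effect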
Scp-1 Tm shift: validation of human Scp-1 inhibitors by thermal shift binding; AID 540329; thermal shift relative to vanadate control, % at 40 µM; shares compounds with Scp-1 inhibitor; Recombinant SCP1, Sypro Orange thermal shift Tm; 1,500 compounds, 25% hits;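 active = substances whose mean melting-temperature shift, as a percentage of the reference inhibitor's shift, reaches about 5.3%, limit read from the data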;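 note: 0% = Tm of DMSO wells and 100% = Tm with sodium orthovanadate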
HKDC1 act conf2: confirmation of human HKDC1 activators; shares compounds with HKDC1 inh; recombinant HKDC1, G6PDH/diaphorase resazurin fluorescence; active compounds read low; inhibition, % at 20 µM; 740 compounds, 14% hits; AID 504708;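 active = inhibition at or below a set negative limit, negative inhibition meaning the enzyme was activated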
DNMT1 interf DR: beacon fluorescence artifact, dose response counter-screen. AID 602382. IC50, µM. shares compounds with DNMT1 block. molecular beacon fluorescence, spectral interference counter-screen. 200 tested, under 10 active
DNMT1 confirm: DNMT1 inhibition confirmation, single concentration; AID 602385; inhibition, % at 10 µM; DNMT1 molecular beacon HinP1I cleavage, fluorescence; 2,300 compounds, 8% hits; shares compounds with DNMT1 block;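 active = average inhibition of at least 30% in the single-concentration confirmation test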
Beacon interf: shows spectral interference in the DNMT1 beacon assay | shares compounds with DNMT1 block | DNMT1 molecular beacon spectral interference counterscreen, fluorescence 485/520 | activation (fluorescence interference), % at 10 µM | 2,300 compounds, 1% hits | AID 602387;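 active = activation of at least 30% at 10 µM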;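 note: DNMT1 catalytic domain with a HinP1I cleavage step and a FAM/dabcyl DNA beacon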
STEP conf: confirmation of human STEP phosphatase inhibitors; inhibition, % at 20 µM; 520 compounds, 32% hits; recombinant STEP, OMFP fluorogenic substrate, fluorescence; shares compounds with STEP block;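 note: 0% = enzyme with substrate plus DMSO and 100% = substrate without enzyme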
The depositor's hits bear a star; / = no result given. Rows were chosen to be rich in hits. Some 1.8% of all compounds tested hit in one or more screens of this group. Unless noted, the rule behind the calls is not given here.

SMILES	Scp-1 inhibitor	DNMT1 block	STEP block	LMPTP inh	SUMO1 PPI mod	HKDC1 inh	Scp1 confirm	MG interference	Scp-1 Tm shift	STEP conf	others
CC(=O)c1ccc(-n2c(-c3cc(-c4ccco4)[nH]n3)n[nH]c2=S)cc1	-2	1	-2	-2	20	-3	/	/	/	/
N#CC1(NC(=O)CSc2nnc(C3CC3)n2N)CCCCC1	/	1	0	0	7	/	/	/	/	/
NS(=O)(=O)c1cccc(NC(=O)COC(=O)Cc2ccc(S(=O)(=O)N3CCOCC3)s2)c1	-2	-2	-1	-1	-3	4	/	/	/	/
Cc1c(C)n(C(=O)CSc2nc3ccccc3[nH]2)c2ccccc12	98*	100*	84*	15	1	3	60*	-8	5.8*	52*	DNMT1 confirm=13;Beacon interf=-2
COc1cc(/C=C(\CCC(=O)O)c2nc3ccccc3s2)ccc1OCC(=O)Nc1c(Cl)cccc1Cl	75*	52*	49*	44	95*	16	52*	-17	3	21	DNMT1 interf DR=>99;DNMT1 confirm=70*;Beacon interf=0
O=C1c2cccc3cccc(c23)C(=O)N1c1ccc2ncccc2c1	101*	4	100*	37	-27	12	74*	-19	2	9
OCCNC(=S)NCCc1ccccc1	-5	0	0	0	0	-7	/	/	/	/
Cc1ccc(CNC(=O)C2CC(c3ccccc3C(F)(F)F)=NO2)cc1 (centres undefined)	-1	-3	0	-2	-2	-1	/	/	/	/
COC(=O)C1=CN(c2ccc(F)cc2)C(N)=C(C#N)C1c1cccc(OC)c1OC (centres undefined)	/	/	/	0	1	/	/	/	/	/
C/C(=N/NC(=O)c1ccc(Br)o1)c1cccs1	-5	1	0	-1	-14	-9	/	/	/	/
Cc1ccc(-c2ccc(/C=C3/NC(=O)NC3=O)o2)cc1[N+](=O)[O-]	1	-2	1	1	4	6	/	/	/	/
Cc1c(Cc2ccccc2)c(=O)oc2c(C)c(OCC(=O)NCC3CCC(C(=O)O)CC3)ccc12 (centres undefined)	85*	-2	65*	46	5	3	56*	-17	-33	29
O=C1NC(=Nc2cccnc2)S/C1=C/c1ccc(F)cc1	87*	2	61*	14	-5	9	50*	-9	-32	-2
O=C1CCC(C(=O)N2CCCO2)CN1Cc1cccc(C(F)(F)F)c1 (centres undefined)	-2	0	-1	0	1	-2	/	/	/	/
Cn1c2ccccc2c(=O)c2c(=O)n(-c3ccc(F)cc3)c(-c3cccs3)nc21	101*	-2	44*	47	-21	68*	54*	-13	-4	17	HKDC1 act conf2=66
CC[C@@H](NS(=O)(=O)c1ccc(C)cc1)C(=O)Oc1ccc2c3c(c(=O)oc2c1)CCC3	-14	4	0	2	5	34	/	/	/	/	HKDC1 act conf2=1
O=C(CNS(=O)(=O)c1ccc(Br)cc1Cl)OCC(=O)N1CCCC1=O	3	5	-1	-2	0	1	-11	-14	/	/
Cc1cccc(C)c1Nc1nnc(SCc2cn3cccc(C)c3n2)s1	-3	0	8	0	2	34	/	/	/	/	HKDC1 act conf2=54
O=C(COC(=O)/C=C/c1ccc(F)cc1)NC1CCS(=O)(=O)C1 (centres undefined)	0	0	-1	-1	-6	-7	/	/	/	/
COc1ccc(NC(=O)c2cc(C3CCCCN3C(=O)c3cc(C(C)(C)C)nn3C)on2)c(C)c1 (centres undefined)	/	5	0	-1	5	/	/	/	/	/
O=C(CCS(=O)(=O)c1ccc(Br)cc1)NCc1ccc(F)cc1	81*	51*	40*	2	33	4	41*	-11	-13	25	DNMT1 confirm=0;Beacon interf=3
O=C(N/N=C/c1ccc(OC(=O)c2ccc3c(c2)OCO3)cc1)c1cncc(Br)c1	94*	117*	99*	86*	-3	8	86*	-13	-26	11	DNMT1 confirm=4;Beacon interf=-9
FC(F)(F)c1ccc(Nc2nnnc3ccccc23)cc1	73*	-2	97*	51*	-8	0	62*	-13	-24	-8
CCOc1ccc(NC(=O)c2ccc(N)cc2)cc1	-9	-2	-1	-1	-1	-4	/	/	/	/
CCN(CC)CCCNC(=O)CN1N=C(c2ccc(OC)cc2)CCC1=O	-2	4	-2	1	5	-2	/	/	/	/
O=C(Nc1cccc(-c2nc3ccccc3s2)c1)c1cc(=O)c2ccccc2o1	72*	52*	80*	37	3	1	43*	-14	-6	5	DNMT1 confirm=1;Beacon interf=1
CNc1[nH]c(=O)[nH]c(=O)c1N=Nc1cc(Cl)ccc1Cl	108*	4	48*	3	-6	10	73*	-11	-6	16
C=CC1=C(C(=O)O)N2C(=O)C(NC(=O)Cc3ccccc3)C2SC1 (centres undefined)	96*	90*	88*	73*	85*	40*	78*	-7	1	36*	HKDC1 act conf2=-8;DNMT1 confirm=5;Beacon interf=4
COc1ccc(Cn2c(-c3ccco3)nc3c(c(=O)c4ccccc4n3C)c2=O)cc1	91*	16	80*	69*	45*	15	17	8	/	4
